STEP inh: inhibitors of human striatal-enriched phosphatase STEP; hit rate 0.25% among 360,000; inhibition, % at 20 µM; recombinant STEP, OMFP fluorogenic substrate, fluorescence;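 active = inhibition at 20 µM, scaled per plate between control wells, above about 37%, limit read from the data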
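medium = Bis-Tris buffer pH 6.0, 2.5 mM DTT, 0.005% Tween 20 | test system = STEP (striatal-enriched tyrosine phosphatase) enzyme, cell-free | measure = normalized % inhibition | compound dosing = 20 µM, 1% DMSO | also added = 25 µM OMFP | schedule = reaction 20 min, ambient temperature | measured by = fluorescence read at 480 nm ex / 540 nm em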
LMPTP block: LMPTP (human) inhibition; inhibition, % at 20 µM; recombinant LMPTP-A, OMFP fluorogenic substrate, fluorescence intensity; P24666; AID 651560; hit rate 0.22% among 360,000;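 active = compounds that cut the enzyme signal by at least half of the control window in the single-dose screen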
Target sequence (P24666 whole entry, looked up): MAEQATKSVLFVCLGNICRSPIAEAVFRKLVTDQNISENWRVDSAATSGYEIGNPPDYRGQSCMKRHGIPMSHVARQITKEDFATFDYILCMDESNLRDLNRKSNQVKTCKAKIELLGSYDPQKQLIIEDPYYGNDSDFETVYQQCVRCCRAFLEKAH
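Test system: LMPTP-A, protein tyrosine phosphatase of low molecular weight; Input: 0.625 nM enzyme; Incubation: 50 min dark incubation at room temperature; Signal: endpoint fluorescence intensity from OMFP dephosphorylation; Read-out basis: % inhibition versus control wells.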
Scp-1 inhibitor: Scp-1 (human) phosphatase inhibition; AID 493091; inhibition, % at 20 µM; Recombinant Scp1, phosphopeptide, malachite green phosphate absorbance; hit rate 0.88% among 340,000;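 active = inhibition above about 50% at 20 µM, limit read from the data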
Target sequence (Q9GZU7 76-261 limits assumed): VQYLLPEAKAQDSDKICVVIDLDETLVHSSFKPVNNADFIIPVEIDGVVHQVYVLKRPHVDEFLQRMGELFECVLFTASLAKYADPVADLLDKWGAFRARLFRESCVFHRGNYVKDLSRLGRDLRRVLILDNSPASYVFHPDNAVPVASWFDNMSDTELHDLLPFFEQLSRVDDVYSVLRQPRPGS
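Test system – truncated SCP-1 phosphatase (76-261aa) · Reagent – Phosphorylated 17-residue peptide substrate · Incubation – 45 min room-temperature reaction, 5 min colour, 30 min stabiliser · Detection – colorimetric phosphate reagent with accelerator and stabiliser, absorbance at 630 nm · Measure – % inhibition at 20 µM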
SUMO1 PPI mod: alters human SUMO1 binding to SIM partners; inhibition, % at 20 µM; SUMO1 binding to a labelled peptide, TR-FRET, 1 h; P63165; hit rate 0.33% among 360,000; AID 602429; in the data active = inhibition above about 37%
Target sequence (P63165 whole entry, looked up): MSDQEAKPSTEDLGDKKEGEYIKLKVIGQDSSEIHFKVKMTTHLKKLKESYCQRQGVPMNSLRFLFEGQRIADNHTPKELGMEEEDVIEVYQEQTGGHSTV
FAS-TE inh: FAS thioesterase (human) inhibition. inhibition, % at 15 µM. hit rate 0.67% among 360,000. recombinant FAS-TE, OMFH fluorogenic substrate, fluorescence endpoint;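 active = compounds whose normalised, plate-corrected inhibition of enzyme fluorescence in the single-dose primary screen is 50% or more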
Scp1 confirm: confirmation of human Scp-1 phosphatase inhibitors; shares compounds with Scp-1 inhibitor; recombinant SCP-1 catalytic domain, phosphate release, malachite green absorbance; inhibition, % at 20 µM; hit rate 61% among 2,500
Scp-1 MG ctr: colorimetric interference in Scp-1 counter-screen. shares compounds with Scp-1 inhibitor. Colorimetric interference counterscreen, malachite green absorbance 630 nm. apparent inhibition (interference), % at 20 µM. 2,500 tested, under 10 active. AID 540313;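 note: compounds added after enzyme reaction finished so only phosphate colour detection is probed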
Scp-1 Tm shift: binds human Scp-1, shifting its melting temperature; AID 540329; hit rate 25% among 1,500; shares compounds with Scp-1 inhibitor; Recombinant SCP1, Sypro Orange thermal shift Tm; thermal shift relative to vanadate control, % at 40 µM;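 active = substances whose mean melting-temperature shift, as a percentage of the reference inhibitor's shift, reaches about 5.3%, limit read from the data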
A number is an active result; i = inactive; nt = no result shown. Only some compounds are listed: those with a hit (about 1.9% of all), similar ones and a draw of the others.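 Rule for the calls, unless noted: active = inhibition of at least 30% at 20 µM; inactive = the rest.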

SMILES	STEP inh	LMPTP block	Scp-1 inhibitor	SUMO1 PPI mod	FAS-TE inh	Scp1 confirm	Scp-1 MG ctr	Scp-1 Tm shift
Cc1ccc(C(=O)N/C(=C\c2ccc([N+](=O)[O-])cc2)C(=O)NCCc2ccccc2)cc1	i	i	i	i	i	nt	nt	nt
COCCNC(=O)C1(C)CCCN(Cc2cn(C)c3ccccc23)C1 (configuration not stated)	i	i	nt	i	i	nt	nt	nt
CCOC1=C2CN(S(=O)(=O)c3ccc(C)cc3)[C@H](c3ccccc3)C[C@@H]2N(S(=O)(=O)c2ccc(Br)cc2)[C@H](c2ccccc2)C1	i	i	nt	i	i	nt	nt	nt
CCCCCCCCN1C(=O)[C@H](CC(=O)N2CCN(C(=O)c3ccco3)CC2)C[C@@]2(C(=O)OC)CC(C)(C)CC=C12	nt	i	nt	i	nt	nt	nt	nt
Cc1ccccc1Nc1nnc(SCC(=O)NC(=O)NCc2ccco2)s1	i	i	84	i	i	61	i	i
Cc1cc(C(F)F)n2nc(C(=O)Nc3sc4c(c3C(N)=O)CCC4)nc2n1	i	i	61	i	i	55	i	i
COc1ccc(-c2csc(NC(=O)c3c(C)noc3C)n2)cc1OC	i	i	nt	i	i	nt	nt	nt
CC1(CC(=O)N/N=C/c2cc([N+](=O)[O-])c(O)cc2O)OCCO1	i	69	69	i	i	64	i	6.1
CCN1C[C@@H]2[C@@H]3C(=O)N(C)C(=O)[C@@H]3[C@](C)(C1=O)N2C(=O)c1ccc(F)cc1	i	i	i	i	i	nt	nt	nt
Cc1ccc(C)c(C(=O)Nc2ccncc2)c1	i	i	78	i	i	i	i	nt
O=C(NN1C(=O)C2C(c3ccccc3)C=CC(c3ccccc3)C2C1=O)c1ccccc1 (configuration not stated)	i	i	i	i	i	nt	nt	nt
CSc1nc2nccc(-c3ccc(Cl)cc3)n2n1	i	i	84	i	i	71	i	i
CCCN(CC(=O)Nc1ccccc1OC)C(=O)c1cc(-c2ccccc2)nn1-c1ccccc1	i	i	i	i	i	nt	nt	nt
COc1ccc(CCNC(=O)c2ccc(OC)c(OC)c2)cc1OC	i	i	i	i	i	nt	nt	nt
Cc1ccc(-c2cc(C(=O)N/N=C/c3ccc(Cl)cc3)n[nH]2)o1	i	i	65	i	i	88	i	i
CCc1ccc(NC(=O)CC2C(=O)NCCN2C(=O)c2ccc(F)cc2)cc1 (configuration not stated)	i	i	i	i	i	i	i	nt
Nn1c(SCC(=O)NC(=O)NCc2ccco2)nnc1-c1ccc(OC(F)F)cc1	i	i	63	i	i	54	i	i
O=C(CSc1nnc(Nc2ccccc2F)s1)NCc1ccco1	i	i	83	i	i	63	i	i
COc1cccc(CNc2nc(NC(C)C)nc3ccsc23)c1OC	i	i	nt	i	i	nt	nt	nt
O=C(CCc1n[nH]c(=O)[nH]c1=O)N/N=C/c1ccco1	i	i	81	i	i	56	i	i
COc1ccc(/C=N/NC(=O)c2cccnc2)cc1CN1CCCc2ccccc21	i	i	i	i	i	nt	nt	nt
CCOC(=O)Cc1c(-c2cccc(Br)c2)nc2c3ccccc3ccn12	nt	i	nt	i	i	nt	nt	nt
C[C@H](CO)N1C[C@H](C)[C@@H](CN(C)S(=O)(=O)c2cn(C)cn2)Oc2ccc(NC(=O)C3CCCCC3)cc2C1=O	i	i	i	i	i	nt	nt	nt
COc1cc(/C=C2\SC(=Nc3ccccc3)NC2=O)cc(Cl)c1O	i	i	i	i	i	nt	nt	nt
COc1cc(-c2noc(C)c2C(=O)NCCCN2CCOCC2)cc(OC)c1OC	i	i	i	i	i	nt	nt	nt
SMILES	STEP inh	LMPTP block	Scp-1 inhibitor	SUMO1 PPI mod	FAS-TE inh	Scp1 confirm	Scp-1 MG ctr	Scp-1 Tm shift
COC(=O)C[C@H]1C[C@H]2c3cc(NC(=O)NC4CCCC4)ccc3O[C@H]2[C@@H](CO)O1	i	i	nt	i	i	nt	nt	nt
CC[C@@H](NC(=O)[C@H](Cc1ccccc1)NC(=O)CC[C@H]1O[C@@H](n2ccc(=O)[nH]c2=O)[C@H](O)[C@@H]1O)c1ccccc1	i	i	nt	i	i	nt	nt	nt
COc1ccc(Br)cc1CN(C)CC(=O)Nc1ccccc1Cl	i	i	i	i	i	nt	nt	nt
CC(=O)OCC1=C(C(=O)O)N2C(=O)C(NC(=O)c3ccc(COc4cccc(Cl)c4Cl)o3)C2SC1 (configuration not stated)	i	i	53	i	i	66	i	i
Cn1c(=O)c2c(nc(SCC(=O)NCC3CCCO3)n2Cc2ccc(F)cc2)n(C)c1=O (configuration not stated)	i	i	i	i	i	nt	nt	nt
O=C(Nc1cccc(Cl)c1)NC1CC2CCC1C2 (configuration not stated)	i	i	i	i	i	nt	nt	nt
CC(=O)Nc1ccc(S(=O)(=O)N(C)CC(=O)N(C)Cc2sccc2C)cc1	i	i	i	i	i	nt	nt	nt
C=CCOc1ccc(/C=C\c2nc(O)c([N+](=O)[O-])c(=O)[nH]2)cc1OC	i	i	62	i	i	59	i	i
Cc1ccn2cc(CCNC(=O)C3CC=CCC3C(=O)O)nc2c1 (configuration not stated)	i	i	55	i	i	i	i	nt
C[C@@H]1C(c2ccccc2)=NN(c2ccccc2)[C@H]1C(=O)N1CCOC1=O	i	i	i	i	i	nt	nt	nt
COc1cc(/C=C2\C(=N)N3N=C(S(C)(=O)=O)SC3=NC2=O)ccc1OC(=O)c1ccco1	i	i	52	i	i	68	i	11
Fc1ccc2cnc(-c3ccccc3)c(-c3ccc(C(F)(F)F)cc3)c2c1	i	i	72	i	i	i	i	nt
COc1ccc(NC(=O)CSCC(=O)N(C)CCOc2ccc(Cl)cc2)cc1	i	i	i	i	i	nt	nt	nt
CCC(NS(=O)(=O)c1ccc2c(c1)NC(=O)C(C)C(=O)N2)c1cccs1 (configuration not stated)	i	i	i	i	i	i	i	nt
Cc1ccc2nc(/C(C#N)=C\c3ccc(N4CCCCC4)c([N+](=O)[O-])c3)[nH]c2c1	i	i	109	i	i	77	i	12
Cn1c(=O)c2[nH]c(C(O)c3ccc(Cl)cc3)nc2n(C)c1=O (configuration not stated)	i	i	i	i	i	nt	nt	nt
Cc1nn(-c2ccccc2)c(Cl)c1/C=N\NC(=O)c1cncc(Br)c1	i	i	i	i	i	nt	nt	nt

High-throughput results (PubChem BioAssay)
